High-throughput results from PubChem BioAssay.
This is a sample that favours compounds with a hit; in the whole collection about 2.5% have one here.
NR2E3 ag-1: inhibitors of NR2E3-RetCOR corepressor binding, primary screen, NR2E3 agonist project, biochemical, TR-FRET, GST-NR2E3, biotin-RetCOR | 320,000 compounds, 0.12% hits | inhibition of corepressor binding, % at 4.78 µM | AID 2300, 2010 | 1536-well | Photoreceptor-specific nuclear receptor (Homo sapiens), Q9Y5X4;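 active = percent inhibition above the cutoff of mean plus 3 SD of all tested compounds, set per screening campaign, cut at about 20% in these data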
Target sequence (Q9Y5X4 whole entry, looked up): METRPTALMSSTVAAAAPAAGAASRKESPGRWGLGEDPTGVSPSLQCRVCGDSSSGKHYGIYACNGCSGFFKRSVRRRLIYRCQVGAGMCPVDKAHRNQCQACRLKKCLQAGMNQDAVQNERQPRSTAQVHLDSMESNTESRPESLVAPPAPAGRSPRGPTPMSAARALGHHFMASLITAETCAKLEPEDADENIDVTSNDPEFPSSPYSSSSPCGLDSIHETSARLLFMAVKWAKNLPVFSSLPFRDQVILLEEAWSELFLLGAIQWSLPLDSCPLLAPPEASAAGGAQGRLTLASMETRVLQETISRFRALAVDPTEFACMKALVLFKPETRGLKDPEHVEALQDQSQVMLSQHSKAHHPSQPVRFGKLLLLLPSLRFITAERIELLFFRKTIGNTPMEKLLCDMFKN
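system = GST-tagged NR2E3 plus biotinylated RetCOR corepressor | input = 1.35 nM GST-NR2E3 | also added = 7 nM biotin-RetCOR | schedule = 5 h incubation at 4 °C | measured by = TR-FRET with europium anti-GST and streptavidin-D2, 340 nm excitation | read-out = percent loss of FRET ratio relative to control wells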
GalR3 antagonist: GalR3 antagonists in HEK293 cells, primary screen, cell-based, fluorescence readout; Galanin receptor type 3 (Homo sapiens), O60755; HEK293 GalR3-CNG cAMP membrane potential fluorescence; galR3 body fused to GalR1 C-terminus; inhibition, % at 3 µM; 360,000 compounds, 0.44% hits;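 active = inhibition above the screen-wide average plus 3 SD, cut at about 13% in these data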;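 note: forskolin and galanin both at EC90 stimulate the cells; cAMP rise reported by CNG channel membrane potential dye signal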
Target sequence (O60755 1-299 limits assumed): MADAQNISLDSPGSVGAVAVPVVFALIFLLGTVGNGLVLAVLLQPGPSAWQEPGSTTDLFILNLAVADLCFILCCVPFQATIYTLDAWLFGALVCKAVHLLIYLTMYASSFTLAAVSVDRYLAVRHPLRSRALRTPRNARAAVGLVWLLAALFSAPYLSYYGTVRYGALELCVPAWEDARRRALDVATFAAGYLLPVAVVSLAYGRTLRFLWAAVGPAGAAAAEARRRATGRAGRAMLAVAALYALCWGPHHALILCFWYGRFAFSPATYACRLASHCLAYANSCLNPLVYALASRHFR
NR2E3 ag-2: NR2E3 agonists in two-hybrid cells, primary screen, cell-based, luminescence, CHO-S, Gal4-NCOR/VP16-NR2E3; AID 602229, 2012; 360,000 compounds, 0.35% hits; Photoreceptor-specific nuclear receptor (Homo sapiens), Q9Y5X4; luciferase; inhibition of corepressor binding, % at 3.98 µM;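 active = inhibition above the mean of all tested compounds plus 3 SD, cut at about 70% in these data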;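 note: higher means lower luciferase signal from less NR2E3 corepressor binding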
NadD block: inhibitors of S. aureus NadD, primary screen, biochemical, colorimetric, uHTS; Nicotinate-nucleotide adenylyltransferase NadD (Staphylococcus aureus N315); purified NadD enzyme, colorimetric absorbance read-out; inhibition, % at 20 µM; 360,000 compounds, 0.78% hits; in the data active = inhibition above about 26%
MsrA inh: bovine MsrA enzyme inhibitors, primary screen, biochemical, absorbance, HTS | Methionine sulfoxide reductase A (Bos taurus) | purified bovine MsrA, absorbance read-out | inhibition, % at 15.5 µM | 360,000 compounds, 0.75% hits | AID 651718, 2012
MsrA act: bovine MsrA enzyme activators, primary screen, biochemical, absorbance, HTS; activation, % at 10.6 µM; 360,000 compounds, 0.3% hits; Methionine sulfoxide reductase A (Bos taurus); purified bovine MsrA, absorbance read-out; AID 602163, 2012; in the data active = activation above about 7.5%
MsrA conf: bovine MsrA inhibitors, retest, confirmation, biochemical, absorbance, HTS | shares compounds with MsrA inh | purified bovine MsrA, absorbance read-out | inhibition, % at 15.5 µM | 2,300 compounds, 41% hits | AID 651822, 2012;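 note: coupled to thioredoxin reductase with NADPH and selenocystamine and DMSO as substrate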
Of the large screens only hits and unclear results are named; the others gave an inactive call (follow-up assays come after a bar, where shown). Cut-off read from the data, not from the text of the source, unless noted: active = inhibition above about 4.5%; inactive = the rest.

Oc1ccc(/C=N/Nc2ccc(C(F)(F)F)cn2)cc1	MsrA inh 5.5 | MsrA conf inactive
C[C@H]1CN([C@@H](C)CO)C(=O)CCCn2nncc2CO[C@H]1CN(C)C(=O)Nc1ccnc(N2CCOCC2)c1	none (no result: NR2E3 ag-1)
C/C(=C\c1ccc(C)o1)C(=O)c1c(C)cc(C)[nH]c1=O	MsrA inh 7.3 | MsrA conf inactive
NC(=O)c1ccc(N=Nc2c(O)c3ccccc3[nH]c2=O)cc1	none (no result: GalR3 antagonist, NR2E3 ag-2, NadD block, MsrA inh, MsrA act)
CCc1nc(Nc2ccncc2)c2oc3ccccc3c2n1	MsrA inh 4.7 | MsrA conf inactive
Cc1[nH]c2ccccc2c1/C=N/NC(N)=S	MsrA inh 5.8 | MsrA conf 4.7
COc1cccc(OC)c1C(=O)Nc1cccc(-c2ccc(N3CCOCC3)nn2)c1	none
COc1cccc(CN(C)C(=O)c2cccc(S(=O)(=O)N3CCN(c4ccccc4)CC3)c2)c1	none (no result: NR2E3 ag-1)
CCOC(=O)C1CCN(C(=O)CN(c2ccc3c(c2)OCO3)S(C)(=O)=O)CC1	none
CCOC(=O)N1CCC(N(CCN(C)C)C(=S)Nc2cccc(Cl)c2)CC1	none
Cc1cc(C)nc(Nc2ncc(O)n2-c2ccc(Br)cc2)n1	MsrA inh 8.1 | MsrA conf inactive
CC1=CC(C)(C)NC(=S)N1c1ccc(Cl)cc1	none (no result: NR2E3 ag-1)
CCOc1cc(/C=N\n2nnnc2N)ccc1O	none
Cc1ccc(Nc2n[nH]c(C)c2[N+](=O)[O-])cc1C	MsrA inh 11 | MsrA conf 8.2
CN(C)C(=O)CCc1ccc2c3c([nH]c2c1)[C@]1(CCC2CCCC2)[C@@H](C(=O)N2CCOCC2)C[C@H](CC(=O)NCCC2=CCCCC2)C(=O)N1CC3	none (no result: NR2E3 ag-1)
CC(=O)Nc1ccc(OCC(O)CN2CCN(c3cc(Cl)ccc3C)CC2)cc1 (stereo not given)	none
O=C(O)CC1S/C(=N\N=C2\C(=O)Nc3ccccc32)N(c2ccc(O)cc2)C1=O (stereo not given)	MsrA inh 5.9 | MsrA conf inactive
O=Cc1ccc(N2CCCCC2)cc1	none
CCc1nc(Nc2cccc(O)c2)c2oc3ccccc3c2n1	none (no result: NR2E3 ag-1, GalR3 antagonist, MsrA inh)
Cc1[nH]c2ccccc2c1C(C#N)(C#N)C1C(=O)c2ccccc2C1=O	MsrA inh 47 | MsrA conf 46
Cc1cc(C)nc(Nc2ncc(O)n2-c2ccc(C)c(Cl)c2)n1	MsrA inh 9.1 | MsrA conf 5.4
Cc1cc(S(=O)(=O)N2CCCC2)ccc1OCC(=O)NCc1ccco1	none
CC1=CC(=C(C#N)C#N)C=C(C)N1CCN1CCN(C(=O)Nc2cccc(Cl)c2)CC1	MsrA inh 5.0 | MsrA conf 4.6
CN(C)/N=C/c1ccc(P(c2ccc(/C=N/N(C)C)o2)c2ccc(/C=N/N(C)C)o2)o1	MsrA inh 5.4 | MsrA conf inactive
CCN(c1ccccc1)c1nc2nonc2nc1NCCO	MsrA inh 13 | MsrA conf 9.4
CNC(=S)N1N=C(c2ccc(Br)cc2)CC1c1ccc(OC)cc1 (stereo not given)	MsrA inh 5.7 | MsrA conf inactive
Cc1ccc(-c2c(C(=O)c3ccccc3)[nH]c(N)c2C(=O)NCCc2c[nH]c3ccccc23)cc1	none (no result: NR2E3 ag-1, NR2E3 ag-2, NadD block, MsrA act)
Cc1cc(C)c(OCCN2CCOCC2)c(Cl)c1	none
N#C/C(=N/Nc1ccc(S(=O)(=O)N2CCOCC2)cc1)C(N)=O	MsrA inh 6.6 | MsrA conf inactive
C(=C\c1ccccc1)/C=N/Nc1nc(N2CCOCC2)nc(N2CCOCC2)n1	MsrA inh 7.5 | MsrA conf 6.8
COc1ccc(NC(=O)/C=C/c2ccc(Br)o2)cn1	MsrA inh 5.3 | MsrA conf inactive
CCn1nc(C(=O)NNC(=O)CCOc2cc(C)ccc2C)c2ccccc2c1=O	none
CCOC(=O)C1CCN(C(=O)c2ccccc2)C(CC)C1=O (stereo not given)	none (no result: NR2E3 ag-1)
CCS(=O)(=O)C1=NN2C(=N)/C(=C\c3ccc(OCCOc4cccc(OC)c4)c(OC)c3)C(=O)N=C2S1	none
COc1ccc(CN(C)C[C@H]2OCCCC[C@@H](C)Oc3ccc(NC(=O)c4ccccc4)cc3C(=O)N([C@H](C)CO)C[C@@H]2C)cc1	none (no result: NR2E3 ag-1)
COc1ccc(/C(O)=C2/C(=O)C(=O)N(c3ccccn3)C2c2ccc(C(C)C)cc2)cc1 (stereo not given)	none (no result: NR2E3 ag-1)
CCCN1CCCc2cc(CN)ccc21	MsrA inh 16 | MsrA conf inactive
Cc1nc(Nc2ccncc2)c2oc3ccccc3c2n1	MsrA inh 5.4 | MsrA conf inactive
CCCCCCC1CCC(c2nc(-c3ccncc3)no2)CC1 (stereo not given)	none
COC(=O)CSc1nc2sc3c(c2c(=O)n1-c1ccccc1)CCN(C)C3	MsrA inh 4.7 | MsrA conf inactive
COc1ccc(-c2csc(/C(C#N)=C\c3ccc(OC)c([N+](=O)[O-])c3)n2)cc1	none
C/C(=N\Nc1ccc(S(N)(=O)=O)cc1[N+](=O)[O-])c1ccco1	MsrA inh 9.2 | MsrA conf 5.4
O=C(O)CSc1cnc2ccccc2n1	none
COc1ccc(OC)c(NC(=O)c2ccccc2N(C)S(=O)(=O)c2ccc(C)cc2)c1	none
NS(=O)(=O)c1ccc(N/N=C/c2ccccn2)c([N+](=O)[O-])c1	MsrA inh 5.9 | MsrA conf inactive
COC(=O)c1ccc(N=NN2CCOCC2)cc1	MsrA inh 6.6 | MsrA conf inactive
O=C(N/N=C/c1ccc2c(c1)OCO2)c1ccc2c(c1)OCCO2	MsrA inh 4.9 | MsrA conf inactive
CCc1nc(N)c(C#N)c(-c2cccnc2)c1C	MsrA inh 4.7 | MsrA conf inactive
CCn1c(=S)[nH]c2scc(-c3cccs3)c2c1=O	none (no result: NR2E3 ag-1)
COC(=O)c1c(NC(=O)c2ccc([N+](=O)[O-])o2)sc2c1CCN(C(C)C)C2	none
Fc1ccc(-[n+]2nc(Nc3ccccc3)sc2-c2c3ccccc3cc3ccccc23)cc1	none
Clc1ccccc1/C=C/C=N/Nc1nc(N2CCOCC2)nc(N2CCOCC2)n1	MsrA inh 5.3 | MsrA conf inactive
CCOc1ccc(-n2c(=O)c3c4c(sc3n(CC(=O)NCCCOC)c2=O)CCCCC4)cc1	none
Cc1cccc(N(CC(=O)NC2CC2)S(=O)(=O)c2ccc(Cl)cc2)c1	none
COC(=O)C1=C(C)N(Cc2ccc(C(F)(F)F)cc2)C(=NCc2ccc(OC)cc2)NC1c1cccc(Cl)c1 (stereo not given)	none (no result: NR2E3 ag-1, NR2E3 ag-2, NadD block, MsrA act)
CN(CC(=O)Nc1ccc(F)cc1)C(=O)c1ccc(-c2ccc(F)cc2)o1	none (no result: NR2E3 ag-1)
CCOc1ccc(NC(=O)CN(C)C(=O)c2ccc(-c3ccc(C(C)=O)cc3)o2)cc1OCC	MsrA inh 4.9 | MsrA conf inactive
COc1ccc(OCc2cc(=O)c3ccc4c(c3o2)C=CC(C)(C)O4)cc1OC	none (no result: NR2E3 ag-1)
CCN(CC)CCNC(=O)c1cn(CC)c2ccc(S(=O)(=O)N(C)C)cc2c1=O	none
C/C(=N\Nc1ccc(S(N)(=O)=O)cc1[N+](=O)[O-])c1ccccc1O	MsrA inh 9.9 | MsrA conf 4.7
Cc1cccc(C)c1NC(=O)C(c1ccc(-c2ccccc2)cc1)n1c(=O)c(-c2ccco2)nc2ccccc21 (stereo not given)	none (no result: NR2E3 ag-1, NR2E3 ag-2, NadD block, MsrA act)
